Assay outcomes (PubChem)
In the library only some 5.9% were active in any assay of this set; here they are far more common.
Pf Dd2 inh: blocks growth of Plasmodium falciparum Dd2 parasites | 94,000 tested, 2.3% active | activity change, % at 10 µM | P. falciparum Dd2 growth, SYBR Green, 72 h; active compounds read low; in the data active = activity change below about -80%; inconclusive = no clear call, values can overlap the other calls
T cruzi growth-1: inhibitors of T. cruzi proliferation; 77,000 tested, 5.9% active; inhibition, % at 8.34 µM; T. cruzi beta-gal in NIH3T3, GalScreen luminescence, 90 h; AID 624255;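 active = mean inhibition above about 93%, with at least 55% of replicates each passing it, limit read from the data, passing the limit was not always enough; inconclusive = only one of those two conditions holds; inactive = neither condition holds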
KDM4C inh: KDM4C (human) demethylase inhibition. Q9H3R0. GST-KDM4C 2-372, H3K9me3 peptide, LANCE TR-FRET. inhibition, % at 12.5 µM. 96,000 tested, 0.15% active;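 active = mean replicate inhibition above about 25%, with at least 55% of replicates also reaching it, limit read from the data, passing the limit was not always enough; inconclusive = only one of those two conditions met; inactive = neither condition met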
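System – N-terminal GST-fused human GASC-1 (KDM4C) fragment, residues 2-372 · Input – enzyme final amount 10 nM · Technique – LANCE TR-FRET, Eu antibody, ULight-streptavidin, EDTA, ex 340 nm, em 618/671 nm · Medium – HEPES buffer, pH 7.5, plus ascorbate · Incubation – enzyme reaction 30 min, then detection 60 min, both room temperature · Reagent – H3K9me3 peptide with Fe(II)/2OG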
IDH1 mut inh: blocks human IDH1 R132H reductase activity. O75874. diaphorase/resazurin fluorescence, 60 min. inhibition, % at 10 µM. 70,000 tested, 0.18% active. AID 624101; in the data active = inhibition above about 34%; inconclusive = no clear call, values can overlap the other calls; inactive = below about 11%;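 note: 0% = DMSO and 100% = no enzyme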
Target sequence (O75874 whole entry R132H): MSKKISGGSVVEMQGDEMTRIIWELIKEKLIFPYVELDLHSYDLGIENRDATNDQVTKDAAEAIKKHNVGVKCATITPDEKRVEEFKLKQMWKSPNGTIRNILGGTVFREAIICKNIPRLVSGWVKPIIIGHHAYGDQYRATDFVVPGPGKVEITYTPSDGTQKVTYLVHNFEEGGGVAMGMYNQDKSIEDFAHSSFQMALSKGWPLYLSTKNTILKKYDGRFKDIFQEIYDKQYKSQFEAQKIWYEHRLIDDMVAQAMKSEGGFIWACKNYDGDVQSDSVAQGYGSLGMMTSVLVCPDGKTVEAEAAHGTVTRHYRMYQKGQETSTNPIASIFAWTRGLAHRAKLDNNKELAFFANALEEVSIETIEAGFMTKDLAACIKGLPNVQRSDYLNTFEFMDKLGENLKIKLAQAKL
T cruzi growth-2: inhibitors of T. cruzi proliferation; shares compounds with T cruzi growth-1; T. cruzi beta-gal in NIH3T3, GalScreen luminescence, 90 h; inhibition, % at 8.35 µM; 5,600 tested, 72% active; AID 651739;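 active = mean replicate inhibition above about 95% and at least 55% of replicates individually reaching it, limit read from the data; inconclusive = only one of the two criteria is met; inactive = neither criterion is met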
T cruzi growth-3: inhibitors of T. cruzi proliferation; shares compounds with T cruzi growth-1; T. cruzi beta-gal in NIH3T3, GalScreen luminescence, 90 h; inhibition, % at 2.09 µM; 5,600 tested, 21% active; AID 651740;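 active = mean inhibition above about 95%, with at least 55% of replicates also reaching it, limit read from the data; inconclusive = meets just one of the two conditions; inactive = meets neither condition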;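 note: plate controls were neutral control median for no effect and positive control median for full effect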
NIH3T3 tox: kills mouse NIH/3T3 fibroblasts; shares compounds with T cruzi growth-1; NIH/3T3 viability, CellTiter-Glo ATP luminescence, 90 h; cytotoxicity (signal decrease), % at 8.35 µM; 5,600 tested, 14% active;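 active = mean signal decrease across replicates above about 35% based on untreated-well scatter, with enough replicates individually passing, limit read from the data; inconclusive = no rule stated though some were filed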;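 note: 0% = median of neutral control wells and 100% = median of positive control wells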
3T3 cytotox 2: cytotoxicity in mouse NIH/3T3 fibroblasts. shares compounds with T cruzi growth-1. NIH/3T3 viability, CellTiter-Glo ATP luminescence, 90 h. inhibition, % at 24.9 µM. 5,600 tested, 56% active. AID 651744;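 active = mean loss of cell viability signal at or above a set limit, and enough replicates individually reaching it; inconclusive = meets only the mean limit or only the replicate share; inactive = meets neither condition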;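 note: 0% = median of neutral control wells and 100% = median of positive control wells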
Starred values were filed as active, the others as inactive; ? = inconclusive; . = not tested or not shown.

SMILES | Pf Dd2 inh | T cruzi growth-1 | KDM4C inh | IDH1 mut inh | T cruzi growth-2 | T cruzi growth-3 | NIH3T3 tox | 3T3 cytotox 2
C[C@@H]1CN([C@@H](C)CO)C(=O)c2cc(NS(=O)(=O)c3ccccc3)ccc2O[C@@H]1CN(C)Cc1ccc2c(c1)OCO2 | -2 | 102* | 2 | -12 | -31 | 11 | -5 | 18
Cc1ccc(-c2ccc3c(c2)O[C@H](CN(C)Cc2ccccc2)[C@H](C)CN([C@H](C)CO)S3(=O)=O)cc1 | -4 | 121* | 0 | -1 | 94 | 110* | 29 | 106*
CC(C)CC#Cc1ccc2c(c1)O[C@@H](CN(C)C(=O)NC(C)C)[C@@H](C)CN([C@H](C)CO)S2(=O)=O | -25 | 51 | 0 | -4 | . | . | . | .
C[C@@H]1CN([C@H](C)CO)C(=O)c2cc(NC(=O)Nc3ccc(F)cc3)ccc2O[C@@H](C)CCCCO[C@@H]1CN(C)S(=O)(=O)c1ccccc1 | -82* | 103* | 17 | 10 | 83 | -13 | -13 | -3
C[C@H]1CCCCO[C@H](CN(C)S(=O)(=O)c2ccc(F)cc2)[C@@H](C)CN([C@@H](C)CO)C(=O)c2cc(NC(=O)Nc3ccc(F)cc3)ccc2O1 | -72 | 107* | -3 | . | 105* | 108* | 3 | 10
COc1ccc(S(=O)(=O)N(C)CC(=O)Nc2cccc(Cl)c2C)cc1OC | . | . | . | 0 | . | . | . | .
C[C@@H]1CCCCO[C@@H](CN(C)S(=O)(=O)c2ccc(Cl)cc2)[C@H](C)CN([C@H](C)CO)C(=O)c2cc(NS(=O)(=O)c3ccccc3)ccc2O1 | -70 | 104 | -1 | . | . | . | . | .
C[C@@H]1CN([C@@H](C)CO)C(=O)c2cccc(NC(=O)c3ccncc3)c2O[C@@H]1CN(C)Cc1ccccc1 | 3 | 45 | 0 | . | . | . | . | .
C[C@H]1CN([C@@H](C)CO)C(=O)Cc2cc(NC(=O)Cc3ccccc3)ccc2O[C@H]1CN(C)Cc1ccc(C(F)(F)F)cc1 | 6 | 105* | 0 | 0 | 108* | 67 | 14 | 104*
C[C@H]1CN([C@@H](C)CO)S(=O)(=O)c2ccc(C#Cc3ccccn3)cc2O[C@@H]1CN(C)Cc1cccc(F)c1 | -5 | 126* | -10 | . | 98* | 83 | -32 | 70*
C[C@@H]1CCCCO[C@@H](CN(C)C(=O)Nc2ccc3c(c2)OCO3)[C@@H](C)CN([C@H](C)CO)C(=O)c2cc(NC(=O)Nc3ccc(F)cc3)ccc2O1 | 8 | 37 | 1 | 1 | . | . | . | .
Cc1nn(C(N)=S)c2c1CC(COCCC(C)C)O2 (stereo not drawn) | . | . | . | 14 | . | . | . | .
C/C(=C/CCC(CO)C1CCC2(C)C3CCC4C(C)(C)C(OC5OC(CO)C(O)C(O)C5O)CCC45CC35CCC12C)COC1OC(COC2OC(CO)C(O)C(O)C2O)C(O)C(O)C1O (stereo not drawn) | . | . | . | 2 | . | . | . | .
O=C(C1CCC1)N1CCCCN2[C@H](CO)[C@@H](c3ccc(C#CC4(O)CCCC4)cc3)[C@@H]2C1 | 14 | 58 | 1 | . | . | . | . | .
C[C@H]1CN([C@@H](C)CO)C(=O)c2cc(/C=C/c3ccccc3)cnc2O[C@@H]1CN(C)S(=O)(=O)c1ccccc1 | -62 | 127* | -2 | . | 106* | 67 | 5 | ?
Cc1ccc(S(=O)(=O)Nc2ccc3c(c2)C(=O)N([C@@H](C)CO)C[C@H](C)[C@@H](CN(C)C(=O)Nc2ccc(F)cc2)OCCCC[C@@H](C)O3)cc1 | -82* | 98* | 0 | 1 | 107* | 84 | -10 | 23
COc1ccccc1C#Cc1ccc2c(c1)O[C@H](CN(C)Cc1ccncc1)[C@H](C)CN([C@H](C)CO)S2(=O)=O | -64 | 112* | -1 | 0 | 104* | 84 | 28 | 7
CC(=O)c1ccc(OC(=O)C(Cc2ccccc2)N2C(=O)C3C4C=CC(C5CC45)C3C2=O)cc1 (stereo not drawn) | . | . | . | 0 | . | . | . | .
C[C@H](CO)N1C[C@H](C)[C@H](CN(C)Cc2ccc3c(c2)OCO3)OCCCC[C@H](C)Oc2ccc(NC(=O)Nc3ccccc3)cc2C1=O | -38 | 103* | -1 | 1 | 106* | 82 | 26 | 104*
COc1ccc(S(=O)(=O)N(C)C[C@H]2OCc3ccccc3-c3c(n(C)c4ccccc34)C(=O)N([C@H](C)CO)C[C@@H]2C)cc1 | 22 | -13 | 0 | . | . | . | . | .
C[C@H]1CN([C@@H](C)CO)C(=O)c2cc(NC(=O)Nc3ccc(C(F)(F)F)cc3)ccc2O[C@H]1CN(C)S(=O)(=O)c1cccs1 | 9 | 123* | 0 | 1 | 103* | 57 | 5 | 85*
O=C(C[C@H]1CC[C@@H]2[C@H](COC[C@@H](O)CN2CCC(F)(F)F)O1)NCC1CCCCC1 | 13 | 107* | -1 | . | 32 | 6 | 21 | 24
O=C(C1CCOCC1)N1CC[C@@H]2[C@@H](CO)Nc3ccc(-c4ccc(F)cc4)cc3[C@@H]21 | 32 | 105* | 3 | . | 99* | 60 | -13 | 14
OCc1nnn(-c2ccc(Br)cc2)c1CO | . | . | . | 0 | . | . | . | .
C[C@@H]1CN([C@@H](C)CO)C(=O)c2cc(NC(=O)c3ccncc3)ccc2O[C@H]1CN(C)Cc1ccc(C(F)(F)F)cc1 | -23 | 100* | 0 | . | 24 | -4 | 9 | 36
SMILES | Pf Dd2 inh | T cruzi growth-1 | KDM4C inh | IDH1 mut inh | T cruzi growth-2 | T cruzi growth-3 | NIH3T3 tox | 3T3 cytotox 2
C[C@@H]1CN([C@H](C)CO)C(=O)c2cc(NC(=O)c3ccncc3)ccc2O[C@@H](C)CCCCO[C@@H]1CN(C)Cc1ccc(C(F)(F)F)cc1 | -4 | 109* | 1 | -1 | 109* | 52 | 8 | 26*
CCC(=O)N(C)C[C@H]1Oc2cc(C#CCC3CCCC3)ccc2S(=O)(=O)N([C@H](C)CO)C[C@@H]1C | -35 | 75 | -1 | 0 | . | . | . | .
COC(=O)CN(c1cc(Cl)cc(Cl)c1)S(=O)(=O)c1ccccc1 | . | . | . | -1 | . | . | . | .
C[C@@H]1CN([C@@H](C)CO)C(=O)c2cccc(NC(=O)Nc3ccc(F)cc3)c2O[C@@H]1CN(C)C(=O)Nc1ccc(C(F)(F)F)cc1 | -76 | ? | -1 | 4 | 111* | 5 | 24 | 40*
C[C@H]1CCCCO[C@H](CN(C)CC2CCCCC2)[C@@H](C)CN([C@@H](C)CO)C(=O)c2cc(NC(=O)Nc3ccccc3)ccc2O1 | -73 | 82 | -1 | . | . | . | . | .
CO[C@H](CN(C)C(=O)C1CC1)[C@@H](C)CN(C(=O)Nc1ccc(C(F)(F)F)cc1)[C@@H](C)CO | -1 | 37 | 0 | 0 | . | . | . | .
Cc1ccc(NC(=O)CSc2n[nH]c(-c3ccccc3Cl)n2)cc1C | . | . | . | 0 | . | . | . | .
